Each structure is given as a SMILES string.

Broadly, the IC50 is the midpoint of a concentration-inhibition curve. Read a low IC50 as higher potency.

Data set [1] deals with THP-1. The data set can be described thus: Cytotoxicity against human PMA-differentaited THP1 cells after 24 hrs by MTT assay. The data set is classed as cell-based. The following applies: THP-1, 24 h.
A short description of data set [2]: Selectivity index, ratio of IC50 for human PMA-differentaited THP1 cells to IC50 for promastigote form of Leishmania donovani Dd8. The data set is classed as toxicity. Conditions: PMA-differentiated THP1 cells, read-out: Ratio IC50. Summed up: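 Ratio of IC50 against THP-1 macrophages (normal cells) to IC50 against L. donovani promastigotes.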
In data set [3] the test system is Leishmania donovani. The data set can be described thus: Antileishmanial activity against Leishmania donovani Dd8 promastigote forms after 48 hrs by neubauer hemocytometer method. Conditions: for IC50: Dd8, 48 h. The data set is classed as functional. Summed up:
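Promastigotes of L. donovani Dd8 strain exposed 48 h to increasing concentrations of test agent; percent viability scored, IC50 derived.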

The test system of data set [4] is THP-1. In words: Cytotoxicity against human PMA-differentaited THP1 cells assessed as cell viability at 100 uM after 24 hrs by MTT assay. The data set is classed as cell-based. The following applies: thp-1, 24 h. On the technique in general: Tetrazolium assays rely on reduction of a dye to a coloured formazan, in cell work by metabolically active cells.

As for `N[C@@H](Cc1c[nH]c2ccccc12)C(=O)OCc1cn(-c2ccc(F)cc2)nn1`, the figures for the IC50 in data set [1] and in data set [3] were 352 µM and 151 µM, respectively. Moreover, the selectivity ratio in data set [2] turned out to be 2.32.

In the case of `O=C(OCc1cn(-c2ccccc2)nn1)[C@@H]1CCCN1`, the Activity entry is “Non-Toxic” in data set [4] and “Dose-dependent effect” in data set [3]. In addition, the half-maximal inhibitory concentration (IC50) in data set [1] amounted to 780 µM; in data set [3] it was 96.9 µM. Moreover, the selectivity ratio in data set [2] was 8.05.

With `O=C(OCc1cn(-c2ccc([N+](=O)[O-])cc2)nn1)[C@@H]1CCCN1`, the half-maximal inhibitory concentration (IC50) came out at 344 µM in data set [1] and 189 µM in data set [3]. The selectivity ratio in data set [2] stood at 1.82.

Take `N[C@@H](Cc1c[nH]c2ccccc12)C(=O)OCc1cn(-c2ccc([N+](=O)[O-])cc2)nn1`: the results for the IC50 in data set [1] and in data set [3] were 174 µM and 119 µM, respectively. The selectivity ratio in data set [2] amounted to 1.47.

As for `COc1ccc(-n2cc(COC(=O)[C@@H]3CCCN3)nn2)cc1`, the IC50 in data set [1] stood at 218 µM; in data set [3] it was 104 µM. In data set [2], the selectivity ratio turned out to be 2.11.

As for `O=C(OCc1cn(-c2ccc(Cl)cc2)nn1)[C@@H]1CCCN1`, the half-maximal inhibitory concentration (IC50) in data set [1] was 346 µM; in data set [3], 157 µM. In data set [2], the selectivity ratio was determined as 2.2.

As for `O=C(OCc1cn(-c2ccc(F)cc2)nn1)[C@@H]1CCCN1`, the concentration for half-maximal inhibition (IC50) in data set [1] was 309 µM; in data set [3] it was 122 µM. Also, in data set [2], the selectivity ratio was found to be 2.54.

As to `COc1ccc(-n2cc(COC(=O)[C@@H](N)Cc3c[nH]c4ccccc34)nn2)cc1`, the Activity entry in data set [4] is “Non-Toxic”; in data set [3] it was “Dose-dependent effect”. The half-maximal inhibitory concentration (IC50) in data set [1] came to 195 µM; in data set [3], 94.5 µM. Also, the selectivity ratio in data set [2] stood at 2.06.

`N[C@@H](Cc1ccccc1)C(=O)OCc1cn(-c2ccc([N+](=O)[O-])cc2)nn1`: the figures for the IC50 in data set [1] and in data set [3] were 180 µM and 171 µM, respectively. Moreover, the selectivity ratio in data set [2] was 1.05.

Consider `N[C@@H](Cc1ccccc1)C(=O)OCc1cn(-c2ccccc2)nn1`, for which the 50% inhibitory concentration (IC50) was determined as 504 µM in data set [1] and 163 µM in data set [3]. Further, in data set [2], the selectivity ratio worked out at 3.09.

Consider `N[C@@H](Cc1c[nH]c2ccccc12)C(=O)OCc1cn(-c2ccccc2)nn1`, for which the results for the IC50 in data set [1] and in data set [3] were 191 µM and 138 µM, respectively. The selectivity ratio in data set [2] was 1.39.

As for `N[C@@H](Cc1ccccc1)C(=O)OCc1cn(-c2ccc(Cl)cc2)nn1`, the IC50 in data set [1] came out at 389 µM; in data set [3], 132 µM. For the same compound, the selectivity ratio in data set [2] stood at 2.94.

Consider `Cc1ccc(-n2cc(COC(=O)[C@@H]3CCCN3)nn2)cc1`, for which the IC50 in data set [1] was 421 µM; in data set [3] it was 175 µM. Besides, in data set [2], the selectivity ratio came out at 2.4.

Turning to `COc1ccc(-n2cc(COC(=O)[C@@H](N)Cc3ccccc3)nn2)cc1`, the IC50 came out at 260 µM in data set [1] and 144 µM in data set [3]. Besides, the selectivity ratio in data set [2] was determined as 1.8.

`N[C@@H](Cc1c[nH]c2ccccc12)C(=O)OCc1cn(-c2ccc(Cl)cc2)nn1`: the 50% inhibitory concentration (IC50) was determined as 317 µM in data set [1] and 129 µM in data set [3]. Also, in data set [2], the selectivity ratio was 2.46.

Consider `Cc1ccc(-n2cc(COC(=O)[C@@H](N)Cc3ccccc3)nn2)cc1`, for which the Activity entry was “Non-Toxic” in data set [4] and “Dose-dependent effect” in data set [3]. Further, the 50% inhibitory concentration (IC50) in data set [1] was found to be 292 µM; in data set [3] it was 88.8 µM. Further, in data set [2], the selectivity ratio was 3.28.

`Cc1ccc(-n2cc(COC(=O)[C@@H](N)Cc3c[nH]c4ccccc34)nn2)cc1`: the IC50 in data set [1] was 293 µM; in data set [3] it was 99.4 µM. For the same compound, in data set [2], the selectivity ratio was 2.95.

Take `CCCCCCCCCCCCCCCCOP(=O)([O-])OCC[N+](C)(C)C` [MILTEFOSINE]: the IC50 was determined as 54.1 µM in data set [1] and 27.1 µM in data set [3]. Besides, the selectivity ratio in data set [2] was determined as 1.99.

For `N[C@@H](Cc1ccccc1)C(=O)OCc1cn(-c2ccc(F)cc2)nn1`, the IC50 came to 196 µM in data set [1] and 133 µM in data set [3]. Besides, in data set [2], the selectivity ratio was 1.48.

The record behind these values is ChEMBL document CHEMBL4014305, “Anti-leishmanial and cytotoxic activities of amino acid-triazole hybrids: Synthesis, biological evaluation, molecular docking and in silico physico-chemical properties” (Bioorg Med Chem Lett, 2017).
